ChEMBL document CHEMBL4680135, “Design, synthesis and biological evaluation of indole-2-carboxylic acid derivatives as IDO1/TDO dual inhibitors” (Eur J Med Chem, 2020)
Activity calls are given as the source filed them. No cut-off for these calls is given here.

How the values were obtained:
[1] = system: B16-F10; test: Antitumor activity against mouse B16F10 cells xenografted in C57BL/6 mouse assessed as tumor growth inhibition at 100 mg/kg, po administered for 19 consecutive days relative to control; type: functional; details: 456 h, time 19 day, read-out: TGI
How it was run: (§1)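 B16F10 melanoma cells harvested in saline; 1×10^6 cells injected subcutaneously into C57BL/6 mice on day 0. Mice randomized; daily oral dosing from day 1, compound in 0.5% CMC-Na, vehicle controls given 0.5% CMC-Na orally; cyclophosphamide 100 mg/kg i.p. as reference group.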

[2] = Toxicity in C57BL/6 mouse xenografted with mouse B16F10 cells assessed as body weight loss at 50 to 100 mg/kg, po administered for 19 consecutive days; type: organism-based; details: in vivo, 456 h, dose 50-100 mg/kg, time 19 day
How it was run: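 B16F10 cells (1×10^6) implanted subcutaneously in C57BL/6 mice on day 0; daily oral treatment from day 1 with compound suspended in 0.5% CMC-Na, vehicle group receiving 0.5% CMC-Na. Body weight of treated mice compared against vehicle control group.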

[3] = system: T-lymphocyte; test: Reversal of IDO1/TDO-mediated suppression of mouse T-lymphocyte proliferation assessed as increase in mytomycin C treated LLC cells stimulated T-cells proliferation at 10 uM incubated for 3 days by Cell Titer Glo luminescent cell viability assay; type: cell-based; details: time 3.0 day
How it was run: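 Responder T lymphocytes from BALB/c mouse splenocytes (1×10^5/well) in RPMI 1640 with 10% FBS co-cultured with 1×10^4 LLC stimulator cells pretreated with mitomycin C (final 25 µg/mL, 37 °C, 1 h, washed thrice), plus compound; 37 °C, 5% CO₂, 3 days. Proliferation by CellTiter-Glo luminescence; mean of three replicate wells with SEM.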

[4] = system: A 172; test: Inhibition of IDO1/TDO in IFNgamma-stimulated human A172 cells assessed as reduction in kynurenine formation at 100 uM using L-tryptophan as substrate incubated for 48 hrs by microplate reader analysis relative to control; type: cell-based
How it was run: (§2)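 A172 cells seeded at 4×10^4/well, next day given compound in 10% serum medium with IFNγ (final 100 ng/mL) and Trp (final 1 mmol/L), 48 h. Supernatant treated with 30% (w/v) TCA, heated 65 °C 15 min, mixed with 2% p-dimethylaminobenzaldehyde in acetic acid; kynurenine pigment read at 490 nm.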

[5] = system: A 172; test: Inhibition of IDO1/TDO in IFNgamma-stimulated human A172 cells assessed as reduction in kynurenine formation at 50 uM using L-tryptophan as substrate incubated for 48 hrs by microplate reader analysis relative to control; type: cell-based; how it was run: as §2
[6] = target: Indoleamine 2,3-dioxygenase 1 (Homo sapiens, UniProt P14902); test: Inhibition of recombinant human IDO1 assessed as reduction in kynurenine formation using L-tryptophan as substrate incubated for 45 mins by microplate reader assay
[7] = target: Tryptophan 2,3-dioxygenase (Homo sapiens, UniProt P48775); test: Inhibition of recombinant human TDO assessed as reduction in kynurenine formation using L-tryptophan as substrate incubated for 45 mins by microplate reader assay
How it was run: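 Purified recombinant human TDO (0.05 μM) in 100 mM potassium phosphate pH 6.5 with 40 mM neutralized ascorbate, 200 μg/mL catalase, 20 μM methylene blue, L-Trp substrate and compound; 37 °C, 45 min. Stopped with 30% TCA, 65 °C 15 min, then 2% p-dimethylaminobenzaldehyde in acetic acid; absorbance 490 nm; IC50 by curve fitting.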

[8] = system: B16-F10; test: Antitumor activity against mouse B16F10 cells xenografted in C57BL6 mouse assessed as tumor growth inhibition at 50 mg/kg, po administered for 19 consecutive days relative to control; type: functional; details: 456 h, time 19 day, read-out: TGI; how it was run: as §1

Chain of Tryptophan 2,3-dioxygenase (P48775 whole entry): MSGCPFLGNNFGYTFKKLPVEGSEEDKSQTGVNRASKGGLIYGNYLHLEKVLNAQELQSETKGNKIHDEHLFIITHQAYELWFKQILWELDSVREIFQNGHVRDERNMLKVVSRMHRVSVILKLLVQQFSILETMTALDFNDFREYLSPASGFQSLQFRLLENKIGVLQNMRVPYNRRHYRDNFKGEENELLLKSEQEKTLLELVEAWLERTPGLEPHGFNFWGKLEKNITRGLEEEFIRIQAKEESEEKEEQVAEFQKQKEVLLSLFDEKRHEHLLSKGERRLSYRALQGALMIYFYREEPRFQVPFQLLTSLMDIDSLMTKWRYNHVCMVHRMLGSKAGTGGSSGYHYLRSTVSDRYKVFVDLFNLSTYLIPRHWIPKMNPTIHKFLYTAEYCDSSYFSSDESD
Chain of Indoleamine 2,3-dioxygenase 1 (P14902 whole entry): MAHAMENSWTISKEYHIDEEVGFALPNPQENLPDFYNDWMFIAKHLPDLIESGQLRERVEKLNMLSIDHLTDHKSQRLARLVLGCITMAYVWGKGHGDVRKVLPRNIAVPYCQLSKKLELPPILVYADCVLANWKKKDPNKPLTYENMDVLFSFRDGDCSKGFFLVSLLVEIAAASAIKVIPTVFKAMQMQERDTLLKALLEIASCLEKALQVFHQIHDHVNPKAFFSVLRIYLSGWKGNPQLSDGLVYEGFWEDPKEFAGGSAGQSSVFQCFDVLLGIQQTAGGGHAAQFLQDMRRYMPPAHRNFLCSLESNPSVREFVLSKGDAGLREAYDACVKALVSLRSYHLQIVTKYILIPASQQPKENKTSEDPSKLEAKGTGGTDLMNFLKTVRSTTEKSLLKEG

- IC50 [6]: 3.18 µM
- IC50 [7]: 7.12 µM
Structure (SMILES): COc1cc(Nc2cc(NC(C)=O)cc3[nH]c(C(=O)O)cc23)cc(OC)c1OC
- inhibition in vivo at 100 mg/kg [1]: 44.7%
- Activity [2]: Non-Toxic
- Activity [3]: Active
- inhibition [4]: 77.7%
- inhibition [5]: 55.9%
- inhibition in vivo at 50 mg/kg [8]: 43.2%
